According to ChEMBL document CHEMBL1143406 (Antimicrob Agents Chemother, 2007):

Assays:
Homo sapiens [1] = assay: Toxicity in HIV-negative human assessed as alanine aminotransferase levels at 400 mg, po administered every 12 hrs coadministered with 600 mg of rifampin every 24 hrs; conditions: in vivo
Homo sapiens [2] = assay: Toxicity in human with two gilbert's genotype homozygotes assessed as bilirubin level at 300 mg, po administered every 12 hrs; format: organism-based; conditions: in vivo
Homo sapiens [3] = assay: Toxicity in HIV-negative human assessed as hemoglobin level at 300 mg, po administered every 12 hrs; format: organism-based; conditions: in vivo
[4] = AUC (24hrs) in HIV-negative human at 400 mg administered every 24 hrs; format: ADME, organism-based; conditions: plasma
[5] = Apparent oral clearance in HIV-negative human serum at 300 mg, po administered every 12 hrs; format: ADME, organism-based
In short: (§1)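 Healthy HIV-negative volunteers, open-label sequential periods at steady state. […] Plasma (EDTA) drawn predose and 1–12 h (plus 24 h) on last day of period. Atazanavir measured by HPLC-UV 212 nm, linear 25–20,000 ng/ml. Noncompartmental analysis; AUC24 taken as doubled AUC12.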

Homo sapiens [6] = assay: Toxicity in HIV-negative human assessed as alanine aminotransferase levels at 300 mg, po administered every 12 hrs administered every 12 hrs coadministered with 600 mg of rifampin every 24 hrs; format: organism-based; conditions: in vivo
[7] = AUC (12 hrs) in HIV-negative human at 400 mg, po administered every 12 hrs coadministered with 600 mg of rifampin every 24 hrs; format: ADME, organism-based; design: dose 400 mg, time < 12 hr, route oral; conditions: plasma
In short: as §1

[8] = Tmax in HIV-negative human at 300 mg, po administered every 12 hrs coadministered with 600 mg of rifampin every 24 hrs; format: ADME, organism-based; conditions: in vivo
In short: as §1

[9] = Cmax in HIV-negative human at 300 mg, po administered every 12 hrs coadministered with 600 mg of rifampin every 24 hrs; format: ADME, organism-based; design: dose 300 mg, route oral; conditions: in vivo
In short: as §1

Homo sapiens [10] = assay: Toxicity in HIV-negative human assessed as creatinine levels at 300 mg, po administered every 12 hrs administered every 12 hrs coadministered with 600 mg of rifampin every 24 hrs; format: organism-based; conditions: in vivo
Homo sapiens [11] = assay: Terminal apparent distribution volume in HIV-negative human serum at 400 mg, po administered every 12 hrs coadministered with 600 mg of rifampin every 24 hrs; format: ADME, organism-based; conditions: in vivo
In short: as §1

[12] = Cmax in HIV-negative human at 300 mg coadministered with 100 mg of ritonavir every 24 hrs; format: ADME, organism-based; design: dose 300 mg; conditions: in vivo
[13] = Cmax in HIV-negative human at 400 mg administered every 24 hrs; format: ADME, organism-based; design: dose 400 mg; conditions: in vivo
Homo sapiens [14] = assay: Toxicity in HIV-negative human assessed as hemoglobin level at 300 mg, po administered every 12 hrs administered every 12 hrs coadministered with 600 mg of rifampin every 24 hrs; format: organism-based; conditions: in vivo
Homo sapiens [15] = assay: Toxicity in HIV-negative human assessed as alanine aminotransferase levels at 300 mg, po administered every 12 hrs; format: organism-based; conditions: in vivo
Homo sapiens [16] = species on record: Homo sapiens; assay: Toxicity in HIV-negative human assessed as grade 3 fatigue; format: organism-based; conditions: in vivo
[17] = AUC (12 hrs) in HIV-negative human at 300 mg, po administered every 12 hrs coadministered with 600 mg of rifampin every 24 hrs; format: ADME, organism-based; design: dose 300 mg, time < 12 hr, route oral; conditions: plasma
In short: as §1

Homo sapiens [18] = assay: Toxicity in HIV-negative human assessed as hemoglobin level at 400 mg, po administered every 12 hrs coadministered with 600 mg of rifampin every 24 hrs; conditions: in vivo
Homo sapiens [19] = assay: Toxicity in gilbert's genotype lacking human assessed as bilirubin level at 300 mg, po administered every 12 hrs; format: organism-based; conditions: in vivo
[20] = Half life in HIV-negative human at 400 mg, po administered every 12 hrs coadministered with 600 mg of rifampin every 24 hrs; format: ADME, organism-based; conditions: in vivo
In short: as §1

Homo sapiens [21] = assay: Toxicity in HIV-negative human assessed as creatinine levels at 300 mg, po administered every 12 hrs; format: organism-based; conditions: in vivo
[22] = AUC (24 hrs) in HIV-negative human at 300 mg, po administered every 12 hrs coadministered with 600 mg of rifampin every 24 hrs; format: ADME, organism-based; design: dose 300 mg, time < 24 hr, route oral; conditions: plasma
In short: as §1

[23] = AUC (12 hrs) in HIV-negative human at 300 mg, po administered every 12 hrs; format: ADME, organism-based; design: time < 12 hr, dose 300 mg, route oral; conditions: plasma
In short: as §1

[24] = Drug level in HIV-negative human serum at 300 mg, po administered every 12 hrs measured at 12 hrs; format: ADME, organism-based
In short: (§2)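 Steady-state atazanavir level 12 h after morning dose, sampled before the evening dose and read directly from observed data. […] Plasma measured by HPLC-UV at 212 nm after tert-butyl methyl ether extraction. Linear range 25–20,000 ng/ml.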

Homo sapiens [25] = assay: Toxicity in HIV-negative human assessed as bilirubin level at 300 mg, po administered every 12 hrs; format: organism-based; conditions: in vivo
In short: (§3)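 Serum bilirubin measured at commercial laboratories as a safety test during steady-state dosing periods in healthy HIV-negative volunteers.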

[26] = Half life in HIV-negative human at 300 mg, po administered every 12 hrs; format: ADME, organism-based; conditions: in vivo
In short: as §1

[27] = AUC (24 hrs) in HIV-negative human at 300 mg, po administered every 12 hrs; format: ADME, organism-based; design: dose 300 mg, time < 24 hr, route oral; conditions: plasma
In short: as §1

[28] = Apparent oral clearance in HIV-negative human serum at 300 mg, po administered every 12 hrs coadministered with […] every 24 hrs; format: ADME, organism-based
[29] = AUC (24 hrs) in HIV-negative human at 400 mg, po administered every 12 hrs coadministered with 600 mg of rifampin every 24 hrs; format: ADME, organism-based; design: dose 400 mg, time < 24 hr, route oral; conditions: plasma
In short: as §1

[30] = Cmax in HIV-negative human at 400 mg, po administered every 12 hrs coadministered with 600 mg of rifampin every 24 hrs; format: ADME, organism-based; design: dose 400 mg, route oral; conditions: in vivo
In short: as §1

Homo sapiens [31] = assay: Toxicity in HIV-negative human assessed as bilirubin level at 400 mg, po administered every 12 hrs coadministered with 600 mg of rifampin every 24 hrs; conditions: in vivo
[32] = Half life in HIV-negative human at 300 mg, po administered every 12 hrs coadministered with 600 mg of rifampin every 24 hrs; format: ADME, organism-based; conditions: in vivo
In short: as §1

[33] = AUC (24 hrs) in HIV-negative human at 300 mg coadministered with 100 mg of ritonavir every 24 hrs; format: ADME, organism-based; design: dose 300 mg, time < 24 hr; conditions: plasma
Homo sapiens [34] = assay: Terminal apparent distribution volume in HIV-negative human serum at 300 mg, po administered every 12 hrs coadministered with 600 mg of rifampin every 24 hrs; format: ADME, organism-based; conditions: in vivo
In short: as §1

Homo sapiens [35] = assay: Toxicity in human with six gilbert's genotype heterozygotes assessed as bilirubin level at 300 mg, po administered every 12 hrs; format: organism-based; conditions: in vivo
Homo sapiens [36] = assay: Toxicity in HIV-negative human assessed as bilirubin level at 300 mg, po administered every 12 hrs administered every 12 hrs coadministered with 600 mg of rifampin every 24 hrs; format: organism-based; conditions: in vivo
In short: as §3

[37] = Cmax in HIV-negative human at 300 mg, po administered every 12 hrs; format: ADME, organism-based; design: dose 300 mg, route oral; conditions: in vivo
In short: as §1

[38] = Drug level in HIV-negative human serum at 400 mg, po administered every 12 hrs coadministered with 600 mg of rifampin every 24 hrs measured at 12 hrs; format: ADME, organism-based
In short: as §2

[39] = Drug level in HIV-negative human serum at 300 mg, po administered every 12 hrs coadministered with 600 mg of rifampin every 24 hrs measured at 12 hrs; format: ADME, organism-based
In short: as §2

[40] = Apparent oral clearance in HIV-negative human serum at 300 mg, po administered every 12 hrs coadministered with 600 mg of rifampin every 24 hrs; format: ADME, organism-based
In short: as §1

[41] = Tmax in HIV-negative human at 400 mg, po administered every 12 hrs coadministered with 600 mg of rifampin every 24 hrs; format: ADME, organism-based; conditions: in vivo
In short: as §1

Homo sapiens [42] = assay: Toxicity in HIV-negative human assessed as creatinine levels at 400 mg, po administered every 12 hrs coadministered with 600 mg of rifampin every 24 hrs; conditions: in vivo
Homo sapiens [43] = assay: Terminal apparent distribution volume in HIV-negative human serum at 300 mg, po administered every 12 hrs; format: ADME, organism-based; conditions: in vivo
In short: as §1

[44] = Tmax in HIV-negative human at 300 mg, po administered every 12 hrs; format: ADME, organism-based; conditions: in vivo
In short: as §1

For `COC(=O)N[C@H](C(=O)N[C@@H](Cc1ccccc1)[C@@H](O)CN(Cc1ccc(-c2ccccn2)cc1)NC(=O)[C@@H](NC(=O)OC)C(C)(C)C)C(C)(C)C` [ATAZANAVIR], the Activity (Homo sapiens [1]) was “Non-toxic”, the Activity (Homo sapiens [2]) was 5 mg/dL and the Activity (Homo sapiens [3]) was “Non-toxic”. For the same compound, the AUC at 24 h [4] was 29300 ng·h/mL, the CL/F [5] was 202 mL/min and the Activity (Homo sapiens [6]) was “Non-toxic”. The AUC at 12 h [7] was 9800 ng·h/mL, the Tmax [8] was 2.7 h and the Cmax [9] was 1430 ng/mL. For the same compound, the Activity (Homo sapiens [10]) was “Non-toxic”, the Vbeta (Homo sapiens [11]) was 171 L and the Cmax [12] was 6130 ng/mL. For the same compound, the Cmax [13] was 5200 ng/mL, the Activity (Homo sapiens [14]) was “Non-toxic” and the Activity (Homo sapiens [15]) was “Non-toxic”. The Activity (Homo sapiens [16]) was 7%, the AUC at 12 h [17] was 5100 ng·h/mL and the Activity (Homo sapiens [18]) was “Non-toxic”. For the same compound, the Activity (Homo sapiens [19]) was 2.6 mg/dL, the half-life [20] was 2.4 h and the Activity (Homo sapiens [21]) was “Non-toxic”. The AUC at 24 h [22] was 10300 ng·h/mL, the AUC at 12 h [23] was 23800 ng·h/mL and the concentration at 12 h [24] was 811 ng/mL. For the same compound, the Activity (Homo sapiens [25]) was “Toxic”, the half-life [26] was 5.1 h and the AUC at 24 h [27] was 47600 ng·h/mL. The CL/F [28] was 808 mL/min, the AUC at 24 h [29] was 19600 ng·h/mL and the Cmax [30] was 2360 ng/mL. The Activity (Homo sapiens [31]) was “Non-toxic”, the half-life [32] was 2.2 h and the AUC at 24 h [33] was 61400 ng·h/mL. The Vbeta (Homo sapiens [34]) was 252 L, the Activity (Homo sapiens [35]) was 4.1 mg/dL and the Activity (Homo sapiens [36]) was “Non-toxic”. It also gave a Cmax [37] of 3910 ng/mL, a concentration at 12 h [38] of 113 ng/mL and a concentration at 12 h [39] of 44 ng/mL. For the same compound, the CL/F [40] was 1390 mL/min, the Tmax [41] was 2.9 h and the Activity (Homo sapiens [42]) was “Non-toxic”. For the same compound, the Vbeta (Homo sapiens [43]) was 78 L and the Tmax [44] was 3.2 h.
